Reference: ChEMBL document CHEMBL1121426, “Structure-activity study of antiulcerous and antiinflammatory drugs by discriminant analysis” (J Med Chem, 1980)

Experiments:
[1] = Partition coefficient (logP); assay type: physicochemical; conditions: octanol/water
Rattus norvegicus [2] = experiment: Tested for inhibition of edema growth in rat; assay type: functional; set-up: concentration or dose not given beside the values
In short: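 Carrageenin paw edema in male Wistar rats (120-150 g, 10 per group). Dosing was oral, as 1% suspensions in 0.5% aqueous Na-CMC: phenylacetic acids at 100 mg/kg, aminouracils at 200 mg/kg. Paw volume was read by mercury displacement before and 3 h after injection. Percent inhibition of mean swelling was taken versus control; error <±10%.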

Rattus norvegicus [3] = experiment: Antiulcer activity in rat at the dose of 20 mg/kg administered intraperitoneally.; assay type: functional; conditions: ip, route intraperitoneal
In short: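 Pyloric ligation was done under ether on Wistar-King rats (200-250 g, 10 per group) fasted 24 h. Drug was suspended at 10 mg/mL in 0.9% saline with a trace of Tween 80 and given ip at 20 mg/kg; controls received saline. Forestomach ulcers were scored macroscopically 18 h later as an ulcer index. Percent inhibition was taken versus the mean control index; error <±10%.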

SMILES | logP [1] | Inhibition (Rattus norvegicus [2]) | inhibition in vivo at 20 mg/kg (Rattus norvegicus [3])
Cc1ccc(-c2nc(N)nc(N)n2)cc1 | 1.92 | – | 54%
COc1cc(CC(=O)O)cc(-c2ccc(F)cc2)c1 | 3.5 | 74% | –
Nc1nc(N)nc(-c2cccc(F)c2)n1 | 1.73 | – | 70%
COc1cc(CC(=O)O)cc(C(C)C)c1 | 2.75 | 10% | –
Nc1nc(N)nc(-c2ccccc2Br)n1 | 1.26 | – | 26%
Nc1nc(N)nc(-c2cccc(Br)c2)n1 | 2.44 | – | 96%
Nc1nc(N)nc(-c2cc(F)ccc2Br)n1 | 1.45 | – | 78%
Cc1cccc(CC(=O)O)c1 | 1.89 | 0% | –
Nc1nc(N)nc(-c2cccc([N+](=O)[O-])c2)n1 | 1.57 | – | 85%
COc1ccc(Br)cc1-c1nc(N)nc(N)n1 | 1.53 | – | 49%
CCCCOc1cc(C)cc(CC(=O)O)c1 | 3.38 | 3% | –
COc1cc(CC(=O)O)cc(-c2ccc(Cl)cc2Cl)c1 | 4.08 | 60% | –
COc1cc(CC(=O)O)cc(-c2ccc(Cl)cc2)c1 | 3.71 | 66% | –
Nc1nc(N)nc(-c2ccc(Cl)cc2Cl)n1 | 2.07 | – | 100%
Nc1nc(N)nc(-c2ccccc2Cl)n1 | 1.19 | – | 36%
O=C(O)Cc1cc(O)cc(-c2ccc(Cl)cc2)c1 | 3.42 | 14% | –
Nc1nc(N)nc(-c2cc(Br)ccc2F)n1 | 1.94 | – | 100%
COc1ccccc1-c1nc(N)nc(N)n1 | 0.58 | – | 1%
Nc1nc(N)nc(-c2cc(Cl)ccc2F)n1 | 1.81 | – | 89%
Nc1nc(N)nc(-c2c(Cl)cccc2Cl)n1 | 1.38 | – | 54%
COc1cc(C)cc(CC(=O)O)c1 | 1.94 | 6% | –
CCOc1ccccc1-c1nc(N)nc(N)n1 | 1.03 | – | -5%
CS(=O)(=O)c1cccc(-c2nc(N)nc(N)n2)c1 | 0.29 | – | -6%
O=C(O)Cc1cccc(Br)c1 | 2.36 | 0% | –
Nc1nc(N)nc(-c2cc(Cl)ccc2Br)n1 | 1.85 | – | 81%

SMILES | logP [1] | Inhibition (Rattus norvegicus [2]) | inhibition in vivo at 20 mg/kg (Rattus norvegicus [3])
Nc1nc(N)nc(-c2cccc(SC(F)(F)F)c2)n1 | 3.2 | – | 87%
Cc1c(N2CCOCC2)c(=O)n(C)c(=O)n1C1CCCCC1 | 2.39 | 44% | –
COc1ccc(-c2cc(CC(=O)O)cc(OC)c2)cc1 | 3.28 | 13% | –
Nc1nc(N)nc(-c2cc(C(F)(F)F)ccc2Cl)n1 | 2.27 | – | 51%
CCOc1cccc(CC(=O)O)c1 | 1.88 | 17% | –
Nc1nc(N)nc(-c2cc(Br)ccc2Br)n1 | 2.09 | – | 43%
CSc1cccc(-c2nc(N)nc(N)n2)c1 | 2.16 | – | 49%
Nc1nc(N)nc(-c2cc(Br)ccc2Cl)n1 | 2.04 | – | 86%
O=C(O)Cc1cccc([N+](=O)[O-])c1 | 1.34 | 0% | –
COc1cccc(CC(=O)O)c1 | 1.45 | -3% | –
Nc1nc(N)nc(-c2ccccc2[N+](=O)[O-])n1 | 0.49 | – | 11%
Nc1nc(N)nc(-c2ccc(Cl)cc2)n1 | – | – | 69%
Nc1nc(N)nc(-c2cccc(C(F)(F)F)c2)n1 | 2.67 | – | 81%
O=C(O)Cc1cccc(F)c1 | 1.59 | 0% | –
Nc1nc(N)nc(-c2ccc(Cl)cc2Br)n1 | 2.09 | – | 96%
COc1cc(CC(=O)O)cc(C2CCCCC2)c1 | 3.66 | 35% | –
COc1cc(CC(=O)O)cc(-c2ccc(C)cc2)c1 | 3.72 | 23% | –
Nc1nc(N)nc(-c2cc(Cl)ccc2Cl)n1 [IRSOGLADINE] | 1.97 | – | 100%
Nc1nc(N)nc(-c2ccc([N+](=O)[O-])cc2)n1 | 1.6 | – | 41%
Nc1nc(N)nc(-c2cc(F)ccc2Cl)n1 | 1.38 | – | 78%
Nc1nc(N)nc(-c2ccccc2I)n1 | 1.41 | – | -7%
Nc1nc(N)nc(-c2ccc(F)cc2)n1 | 1.61 | – | 84%
Nc1nc(N)nc(-c2cccc(Cl)c2)n1 | 2.33 | – | 100%
O=C(O)Cc1cccc(Cl)c1 | 1.59 | 0% | –

More lines, main results first:

logP [1] | SMILES | Inhibition (Rattus norvegicus [2]) | inhibition in vivo at 20 mg/kg (Rattus norvegicus [3])
1.12 | Cc1c(N(C)C)c(=O)n(CCO)c(=O)n1-c1ccccc1 | 34% | –
1.44 | C=CCn1c(C)c(N(C)C)c(=O)n(-c2ccccc2)c1=O | 54% | –
3.33 | Cc1cc(CC(=O)O)cc(OCC(C)C)c1 | 13% | –
3.3 | COc1cc(CC(=O)O)cc(-c2ccccc2)c1 | 68% | –
2.78 | CCN(CC)c1c(C)n(-c2ccccc2)c(=O)n(CC)c1=O | 53% | –
2.2 | CCN(CC)c1c(C)n(CC)c(=O)n(-c2ccccc2)c1=O | 57% | –
1.48 | Cc1c(NCC(C)C)c(=O)n(-c2ccccc2)c(=O)n1C | 58% | –
1.4 | Cc1c(N(C)C)c(=O)[nH]c(=O)n1-c1ccccc1 | 35% | –
1.2 | CCCNc1c(C)n(C)c(=O)n(-c2ccccc2)c1=O | 64% | –
0.85 | Cc1c(N(C)C)c(=O)n(-c2ccccc2)c(=O)n1CCO | 31% | –
2.75 | O=C(O)Cc1cc(O)cc(-c2ccccc2)c1 | 14% | –
1.7 | CCCNc1c(C)n(-c2ccccc2)c(=O)n(C)c1=O | 45% | –
1.69 | CCCCNc1c(C)n(C)c(=O)n(-c2ccccc2)c1=O | 48% | –
0.69 | Cc1c(N2CCOCC2)c(=O)n(-c2ccccc2)c(=O)n1C | 35% | –
2.59 | C=CCN(CC=C)c1c(C)n(-c2ccccc2)c(=O)n(C)c1=O | 46% | –
2.26 | Cc1c(N2CCCC2)c(=O)n(-c2ccccc2)c(=O)n1C | 32% | –

logP [1] | SMILES | Inhibition (Rattus norvegicus [2]) | inhibition in vivo at 20 mg/kg (Rattus norvegicus [3])
1.96 | COc1ccc(-n2c(C)c(N(C)C)c(=O)n(C)c2=O)cc1 | 41% | –
1.98 | C=CCn1c(=O)c(N(C)C)c(C)n(-c2ccccc2)c1=O | 75% | –
2.19 | CCN(CC)c1c(C)n(-c2ccccc2)c(=O)n(C)c1=O | 46% | –
3.66 | COc1cc(CC(=O)O)cc(-c2ccccc2Cl)c1 | 75% | –
1.19 | Cc1c(N(C)C)c(=O)n(C)c(=O)n1-c1ccccc1 | 65% | –
2.29 | CCn1c(=O)c(N(C)C)c(C)n(-c2ccccc2)c1=O | 51% | –
1.26 | Cc1ccccc1-c1nc(N)nc(N)n1 | – | 28%
0.99 | Cc1c(N(C)C)c(=O)n(C)c(=O)n1C | 37% | –
2.76 | Cc1c(N2CCCCC2)c(=O)n(-c2ccccc2)c(=O)n1C | 27% | –
1.3 | Cc1c(N(C)C)c(=O)n(-c2ccccc2)c(=O)n1C | 44% | –
1.36 | Nc1nc(N)nc(-c2ccccc2)n1 [BENZOGUANAMINE] | – | 70%
2.32 | Cc1c(N(C)C)c(=O)n(C)c(=O)n1-c1ccc(Cl)cc1 | 41% | –
1.65 | CCc1ccccc1-c1nc(N)nc(N)n1 | – | 20%
3.38 | CC(C)Cc1ccc(CC(=O)O)cc1 [IBUFENAC] | 32% | –
2.11 | CCN(CC)c1c(C)n(C)c(=O)n(-c2ccccc2)c1=O | 45% | –
